Source: ChEMBL document CHEMBL1122347, “synthesis and antihypertensive activity of 2-sulfonamido- and 2-sulfamido-1,3,4,6,7,11b alpha-hexahydro-2H-benzo[a]quinolizines” (1983)
Values joined by “and” are separate entries in the source; they are usually repeats but may differ in a detail not shown here. Equal values may be shown once. Active and inactive are the calls of the source. No cut-off for these calls is given here.

Experiments:
Rattus norvegicus [1] = species: Rattus norvegicus; details: 2 mg/kg
Rattus norvegicus [2] = species: Rattus norvegicus; details: Heart, 2 mg/kg
Rattus norvegicus [3] = test: Antihypertensive activity in DOCA/saline rat dosed at 50 mg/kg, administered perorally expressed as percent fall in blood pressure after 2 h; format: functional; details: route oral
Outline: (§1)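 Hypertensive rats were kept only if systolic pressure was at least 155 mmHg, in groups of four. They were dosed orally in 0.5% (hydroxypropyl)methylcellulose/0.9% saline vehicle (10 mL/kg), with a vehicle-alone control. Systolic pressure was measured by tail-cuff with a pneumatic pulse transducer in 37 °C housing before dosing and at 2, 6 and 24 h. Heart rate was taken from pulse traces. Means ± SE; ANOVA against control, p > 0.05 nonsignificant.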

Rattus norvegicus [4] = test: Antihypertensive activity in DOCA/saline rat dosed at 50 mg/kg, administered perorally expressed as percent fall in blood pressure after 6 h; format: functional; details: route oral
Outline: as §1

Rattus norvegicus [5] = test: Antihypertensive activity in DOCA/saline rat dosed at 50 mg/kg, administered perorally expressed as percent rise in heart rate after 2 h; format: functional; details: route oral
Outline: as §1

Rattus norvegicus [6] = test: Antihypertensive activity in DOCA/saline rat dosed at 50 mg/kg, administered perorally expressed as percent rise in heart rate after 6 h; NS is not significant; format: functional, organism-based; set-up: dose 50 mg/kg
Outline: as §1

Rattus norvegicus [7] = test: Antihypertensive activity in DOCA/saline rat dosed at 50 mg/kg, administered perorally expressed as percent fall in blood pressure after 2 h; NS is not significant; format: functional, organism-based; set-up: dose 50 mg/kg
Outline: as §1

Rattus norvegicus [8] = test: Antihypertensive activity in DOCA/saline rat dosed at 50 mg/kg, administered perorally expressed as percent fall in blood pressure after 6 h; NS is not significant; format: functional, organism-based; set-up: dose 50 mg/kg
Outline: as §1

Rattus norvegicus [9] = test: (§2) Antihypertensive activity in DOCA/saline rat dosed at 50 mg/kg, administered perorally expressed as percent rise in heart rate after 2 h; NS is not significant; format: functional, organism-based; set-up: dose 50 mg/kg
Outline: as §1

Rattus norvegicus [10] = test: Antihypertensive activity in DOCA/saline rat dosed at 25 mg/kg, administered perorally expressed as percent fall in blood pressure after 6 h; NS is not significant; format: functional, organism-based; set-up: dose 25 mg/kg
Outline: as §1

Rattus norvegicus [11] = test: Antihypertensive activity in DOCA/saline rat dosed at 25 mg/kg, administered perorally expressed as percent fall in blood pressure after 2 h; format: functional; details: route oral
Outline: as §1

Rattus norvegicus [12] = test: Antihypertensive activity in DOCA/saline rat dosed at 25 mg/kg, administered perorally expressed as percent rise in heart rate after 2 h; NS is not significant; format: functional, organism-based; set-up: dose 25 mg/kg
Outline: as §1

Rattus norvegicus [13] = test: Antihypertensive activity in DOCA/saline rat dosed at 25 mg/kg, po administered perorally expressed as percent rise in heart rate after 6 h; NS is not significant; format: functional, organism-based; set-up: dose 25 mg/kg
Outline: as §1

Rattus norvegicus [14] = test: as §2; format: functional, organism-based; set-up: dose 50 mg/kg; remark: listed apart in the source
Outline: as §1

Rattus norvegicus [15] = test: Antihypertensive activity in DOCA/saline rat dosed at 50 mg/kg, administered perorally expressed as percent rise in heart rate after 6 h; format: functional; details: route oral
Outline: as §1

Rattus norvegicus [16] = test: Antihypertensive activity in DOCA/saline rat dosed at 50 mg/kg, administered perorally expressed as percent rise in heart rate after 6 h; NS is not significant,; format: functional, organism-based; set-up: dose 50 mg/kg
Outline: as §1

Rattus norvegicus [17] = test: Antihypertensive activity in DOCA/saline rat dosed at 25 mg/kg, administered perorally expressed as percent rise in heart rate after 6 h; NS is not significant; format: functional, organism-based; set-up: dose 25 mg/kg
Outline: as §1

Rattus norvegicus [18] = test: Antihypertensive activity in DOCA/saline rat dosed at 50 mg/kg, po expressed as percent fall in blood pressure after 2 h; format: functional
Outline: as §1

Rattus norvegicus [19] = test: Antihypertensive activity in DOCA/saline rat dosed at 50 mg/kg, po expressed as percent fall in blood pressure after 6 h; NS is not significant; format: functional, organism-based; set-up: dose 50 mg/kg
Outline: as §1

Rattus norvegicus [20] = test: Antihypertensive activity in DOCA/saline rat dosed at 50 mg/kg, po expressed as percent rise in heart rate after 6 h; NS is not significant; format: functional, organism-based; set-up: dose 50 mg/kg
Outline: as §1

Rattus norvegicus [21] = test: Antihypertensive activity in DOCA/saline rat dosed at 50 mg/kg, po expressed as percent rise in heart rate after 2 h; format: functional
Outline: as §1

Rattus norvegicus [22] = test: Antihypertensive activity in DOCA/saline rat dosed at 10 mg/kg, administered perorally expressed as percent fall in blood pressure after 2 h; format: functional; details: route oral
Outline: as §1

Rattus norvegicus [23] = test: Antihypertensive activity in DOCA/saline rat dosed at 10 mg/kg, administered perorally expressed as percent fall in blood pressure after 6 h; NS is not significant; format: functional, organism-based; set-up: dose 10 mg/kg
Outline: as §1

Rattus norvegicus [24] = test: Antihypertensive activity in DOCA/saline rat dosed at 25 mg/kg, administered perorally expressed as percent fall in blood pressure after 6 h; format: functional; details: route oral
Outline: as §1

Rattus norvegicus [25] = test: Antihypertensive activity in DOCA/saline rat dosed at 50 mg/kg, administered perorally expressed as percent rise in heart rate after 2 h; NS is not significant,; format: functional, organism-based; set-up: dose 50 mg/kg
Outline: as §1

Rattus norvegicus [26] = test: Antihypertensive activity in DOCA/saline rat dosed at 10mg/kg, administered perorally expressed as percent rise in heart rate after 2 h; format: functional
Outline: as §1

Rattus norvegicus [27] = test: Antihypertensive activity in DOCA/saline rat dosed at 10 mg/kg, administered perorally expressed as percent rise in heart rate after 6 h; NS is not significant; format: functional, organism-based; set-up: dose 10 mg/kg
Outline: as §1

Rattus norvegicus [28] = test: Antihypertensive activity in DOCA/saline rat dosed at 25 mg/kg, po administered perorally expressed as percent rise in heart rate after 2 h; NS is not significant; format: functional, organism-based; set-up: dose 25 mg/kg
Outline: as §1

Rattus norvegicus [29] = test: Antihypertensive activity in DOCA/saline rat dosed at 10 mg/kg, administered perorally expressed as percent fall in blood pressure after 2 h; NS is not significant; format: functional, organism-based; set-up: dose 10 mg/kg
Outline: as §1

Rattus norvegicus [30] = test: Antihypertensive activity in DOCA/saline rat dosed at 10mg/kg, administered perorally expressed as percent fall in blood pressure after 6 h; NS is not significant; format: functional, organism-based
Outline: as §1

Rattus norvegicus [31] = test: Antihypertensive activity in DOCA/saline rat dosed at 25 mg/kg, administered perorally expressed as percent fall in blood pressure after 2 h; NS is not significant; format: functional, organism-based; set-up: dose 25 mg/kg
Outline: as §1

Rattus norvegicus [32] = test: Antihypertensive activity in DOCA/saline rat dosed at 50 mg/kg, po administered perorally expressed as percent rise in heart rate after 2 h; format: functional
Outline: as §1

Rattus norvegicus [33] = test: Antihypertensive activity in DOCA/saline rat dosed at 50 mg/kg administered perorally expressed as percent rise in heart rate after 2 h; NS is not significant; format: functional, organism-based; set-up: dose 50 mg/kg
Outline: as §1

Compound	Decrease in blood pressure (Rattus norvegicus [3]) [%]	Decrease in blood pressure (Rattus norvegicus [4]) [%]	Rise HR (Rattus norvegicus [6])	Decrease in blood pressure (Rattus norvegicus [7])	Decrease in blood pressure (Rattus norvegicus [8])	Rise HR (Rattus norvegicus [9])	further results
NNc1nncc2ccccc12							Decrease in blood pressure (Rattus norvegicus [1]): inactive; Rise HR (Rattus norvegicus [2]): inactive
CCCS(=O)(=O)N[C@@H]1CCN2CCc3ccccc3[C@@H]2C1.Cl	28	46	inactive				Rise HR (Rattus norvegicus [5]): 14%
O=S(=O)(Nc1ccccc1)N[C@@H]1CCN2CCc3ccccc3[C@@H]2C1			inactive	inactive	inactive	inactive	
CNS(=O)(=O)N[C@@H]1CCN2CCc3ccccc3[C@@H]2C1.Cl	35	18	inactive				Rise HR (Rattus norvegicus [5]): 23%
CCN(CC)S(=O)(=O)N[C@@H]1CCN2CCc3ccccc3[C@@H]2C1.Cl	29		inactive		inactive	inactive	
CCS(=O)(=O)N[C@@H]1CCN2CCc3ccccc3[C@@H]2C1.Cl		43				inactive	Decrease in blood pressure (Rattus norvegicus [10]): inactive; Decrease in blood pressure (Rattus norvegicus [11]): 42%; Decrease in blood pressure (Rattus norvegicus [3]; 50 mg/kg): 56% and 37%; Rise HR (Rattus norvegicus [12]): inactive; Rise HR (Rattus norvegicus [13]): inactive; Rise HR (Rattus norvegicus [14]): inactive; Rise HR (Rattus norvegicus [15]): 22%; Rise HR (Rattus norvegicus [16]): inactive
CCS(=O)(=O)N(C)[C@@H]1CCN2CCc3ccccc3[C@@H]2C1.Cl							Decrease in blood pressure (Rattus norvegicus [10]): inactive; Decrease in blood pressure (Rattus norvegicus [11]): 36%; Rise HR (Rattus norvegicus [12]): inactive; Rise HR (Rattus norvegicus [17]): inactive
CN([C@@H]1CCN2CCc3ccccc3[C@@H]2C1)S(C)(=O)=O			inactive	inactive	inactive	inactive	
Cl.O=S(=O)(N[C@@H]1CCN2CCc3ccccc3[C@@H]2C1)N1CCCC1			inactive	inactive	inactive		Rise HR (Rattus norvegicus [5]): 22%
Cc1ccc(N(CC2=NCCN2)c2cccc(O)c2)cc1 [PHENTOLAMINE]							Decrease in blood pressure (Rattus norvegicus [18]): 36%; Decrease in blood pressure (Rattus norvegicus [19]): inactive; Rise HR (Rattus norvegicus [20]): inactive; Rise HR (Rattus norvegicus [21]): 23%
CS(=O)(=O)N[C@@H]1CCN2CCc3ccccc3[C@@H]2C1.Cl	53	68					Decrease in blood pressure (Rattus norvegicus [22]): 28%; Decrease in blood pressure (Rattus norvegicus [23]): inactive; Decrease in blood pressure (Rattus norvegicus [11]): 50%; Decrease in blood pressure (Rattus norvegicus [24]): 50%; Increase in heart rate (Rattus norvegicus [25]): Not significant; Rise HR (Rattus norvegicus [26]): 39%; Rise HR (Rattus norvegicus [27]): inactive; Rise HR (Rattus norvegicus [17]): inactive; Rise HR (Rattus norvegicus [28]): inactive; Increase in heart rate (Rattus norvegicus [6]): inactive
Cl.NS(=O)(=O)N[C@@H]1CCN2CCc3ccccc3[C@@H]2C1	48	50	inactive				Decrease in blood pressure (Rattus norvegicus [29]): inactive; Rise HR (Rattus norvegicus [26]): 24%; Rise HR (Rattus norvegicus [27]): inactive; Rise HR (Rattus norvegicus [5]): 24%; Decrease in blood pressure (Rattus norvegicus [30]): inactive
CCS(=O)(=O)N[C@H]1CCN2CCc3ccccc3[C@@H]2C1			inactive	inactive	inactive	inactive	
Cl.O=S(=O)(N[C@H]1CCN2CCc3ccccc3[C@@H]2C1)c1ccccc1		18	inactive	inactive		inactive	
CS(=O)(=O)N[C@@H]1CCN2CCc3ccc(Cl)cc3[C@@H]2C1			inactive	inactive	inactive	inactive	
COc1cc2c(cc1OC)[C@@H]1C[C@H](NS(N)(=O)=O)CCN1CC2.Cl	22		inactive		inactive	inactive	
CCCS(=O)(=O)N(C)[C@@H]1CCN2CCc3ccccc3[C@@H]2C1.Cl	38				inactive		Decrease in blood pressure (Rattus norvegicus [10]): inactive; Decrease in blood pressure (Rattus norvegicus [31]): inactive; Rise HR (Rattus norvegicus [12]): inactive; Rise HR (Rattus norvegicus [17]): inactive; Rise HR (Rattus norvegicus [15]): 21%; Rise HR (Rattus norvegicus [32]): 15%
CS(=O)(=O)N[C@H]1CCN2CCc3ccccc3[C@@H]2C1				inactive	inactive		Rise HR (Rattus norvegicus [33]): inactive; Rise HR (Rattus norvegicus [16]): inactive
O=S(=O)(N[C@@H]1CCN2CCc3ccccc3[C@@H]2C1)c1ccccc1			inactive	inactive	inactive	inactive	
CN(C)S(=O)(=O)N[C@@H]1CCN2CCc3ccccc3[C@@H]2C1.Cl	45	31	inactive			inactive	
COc1cc2c(cc1OC)[C@@H]1C[C@H](NS(C)(=O)=O)CCN1CC2.Cl	44	35	inactive				Rise HR (Rattus norvegicus [5]): 16%
